Measured values collected from several papers.
Each line is one published result; the experiments were not run side by side.
Target: Serine/threonine-protein kinase ULK2 (ULK2, Homo sapiens, UniProt Q8IYT8)
Residues used in one study (Q8IYT8 1-1036): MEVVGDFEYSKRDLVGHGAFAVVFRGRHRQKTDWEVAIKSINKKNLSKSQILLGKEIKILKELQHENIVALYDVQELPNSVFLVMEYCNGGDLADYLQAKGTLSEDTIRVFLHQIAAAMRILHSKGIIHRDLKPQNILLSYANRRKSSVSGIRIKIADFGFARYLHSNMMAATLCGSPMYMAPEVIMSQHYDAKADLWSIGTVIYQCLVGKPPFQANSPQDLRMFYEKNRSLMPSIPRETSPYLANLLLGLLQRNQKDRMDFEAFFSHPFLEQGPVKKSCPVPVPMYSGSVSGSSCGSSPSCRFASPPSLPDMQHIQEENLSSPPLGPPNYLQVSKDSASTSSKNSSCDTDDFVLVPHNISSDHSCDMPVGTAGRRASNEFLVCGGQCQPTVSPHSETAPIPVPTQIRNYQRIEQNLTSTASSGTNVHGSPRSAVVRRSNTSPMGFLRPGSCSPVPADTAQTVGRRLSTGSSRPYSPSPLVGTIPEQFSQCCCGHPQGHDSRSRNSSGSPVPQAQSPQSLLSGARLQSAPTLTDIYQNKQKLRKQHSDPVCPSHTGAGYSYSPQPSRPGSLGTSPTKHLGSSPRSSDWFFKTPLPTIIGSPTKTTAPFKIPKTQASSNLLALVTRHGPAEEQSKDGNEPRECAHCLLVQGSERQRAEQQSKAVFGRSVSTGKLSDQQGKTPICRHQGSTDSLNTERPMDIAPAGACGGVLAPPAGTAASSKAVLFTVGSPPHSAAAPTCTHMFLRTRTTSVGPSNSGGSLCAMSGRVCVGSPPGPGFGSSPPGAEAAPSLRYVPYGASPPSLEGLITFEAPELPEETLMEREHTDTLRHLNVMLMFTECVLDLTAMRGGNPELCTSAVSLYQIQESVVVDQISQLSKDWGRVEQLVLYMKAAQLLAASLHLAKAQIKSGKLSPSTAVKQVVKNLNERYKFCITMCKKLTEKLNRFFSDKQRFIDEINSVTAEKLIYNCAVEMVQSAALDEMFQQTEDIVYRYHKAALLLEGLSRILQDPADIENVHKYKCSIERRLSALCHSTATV

Cc1nn(C)cc1-c1nc2c(N3CCN(Cc4ccc(Cl)cc4)CC3)c(Cl)cnc2[nH]1
remaining binding (binding, competition with immobilised ligand; 1 µM): 100%

C#Cc1n[nH]c2c(-c3cn([C@@H](C)c4ccccc4)c(=O)[nH]c3=O)cc(F)cc12
inhibition (enzyme activity, inhibitor; 0.1 µM): -3.5%

Nc1ncc(-c2nc(N3CCOCC3)nc(N3CCOCC3)n2)c(C(F)F)n1
remaining binding (binding, competition with immobilised ligand; 10 µM): 72%

COc1cc(Nc2ncc(F)c(Nc3ccc4c(n3)NC(=O)C(C)(C)O4)n2)cc(OC)c1OC
inhibition (binding; 10 µM): 100%

O=c1[nH]c2ccccc2n1C1CCN(Cc2ccc(-c3[nH]c4cc5ncnc5cc4nc3-c3ccccc3)cc2)CC1
remaining signal (cell-free assay; 0.5 µM): 106%

Cn1cncc1[C@](O)(COc1ccc(C#N)cc1-c1ccc(OC(F)(F)F)cc1)c1ccc(C#N)cc1
remaining binding (cell-free assay, competition with immobilised ligand; 1 µM): 100%

COc1ncccc1-c1cnn2ccc(N3CCN(C(=O)OC(C)C)CC3)nc12
remaining binding (binding, competition with immobilised ligand; 1 µM): 70%

CC(C)(C)c1cc(C=C(C#N)C#N)cc(Br)c1O
remaining activity (enzyme activity, inhibitor; 0.5 µM): 103%

C#Cc1n[nH]c2c(-c3cn(C(C)c4ccccn4)c(=O)[nH]c3=O)cc(F)cc12 (stereo not drawn)
inhibition (enzyme activity, inhibitor; 1 µM): 8.6%
